Beta apoptosis: beta cell apoptosis inhibition; INS-1E cytokine-induced death, ATP luminescence, 48 h; percent of positive-control rescue, neutral wells zero; protection from apoptosis, % (test concentration not listed); actives 0.8% (n = 300,000); AID 435005;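 active = Every replicate reaches about 75%, or at least half do and their mean reaches it too, limit read from the data; inconclusive = At least half of replicates reach the limit but their mean does not; inactive = Under half of replicates reach the limit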;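 also: 0% = cytokine-treated negative control wells and 100% = positive control rescue; higher means more ATP so stronger rescue from cytokine killing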
CHOP inh: blocks CHOP induction under ER stress | CHO-K1 CHOP-promoter luciferase, tunicamycin-induced, 15-18 h | inhibition, % at 10 µM | actives 3.8% (n = 220,000) | AID 2732;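 active = compounds that reduced the stress-induced luciferase reporter signal by more than about 70% of percent inhibition, limit read from the data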;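 also: 0% = tunicamycin plus vehicle and 100% = wells without tunicamycin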
NR3A LBD binder: NR3A (human) ligand-binding domain modulation; NR3A LBD differential scanning fluorimetry, Tm shift; 0% = protein alone, 100% = glycine-bound protein; Tm shift relative to glycine control, % at 25 µM; actives 2.5% (n = 340,000); AID 1259313;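 active = melting temperature shift of at least 10% of the positive control shift, at one fixed dose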
T cruzi inh: blocks replication of Trypanosoma cruzi; T. cruzi beta-gal in NIH3T3, luminescence, 90 h; inhibition, % (no concentration beside the values); actives 1.4% (n = 300,000);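 active = mean inhibition across valid replicates above about 55%, limit read from the data; inconclusive = mean below that limit but half or more replicates reach it; inactive = mean below it, under half of replicates reach it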;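 also: signal also drops with host cell toxicity which is not excluded here; 0% = plate median of DMSO wells and 100% = zero luminescence signal; higher percent means less beta-gal luminescence so fewer parasites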
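assay system = mouse NIH/3T3 fibroblasts infected with β-gal-expressing T. cruzi Tulahuen C4 | input = 5,000 NIH/3T3 host cells per well | buffer or medium = DMEM plus 2% FBS | timing = 3 h host attachment, then at least 90 h co-culture | measured by = GalScreen luminescence, 60 min | evaluation = luminescence reflecting intracellular parasite burden, expressed as percent inhibition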
CSC inhib: cancer stem cell inhibition; inhibition, % at 7.5 µM; AID 2717; cancer stem cell-like cells viability, luminescence; actives 1.1% (n = 300,000); in the data active = inhibition above about 75%; inconclusive = no clear call, values can overlap the other calls; tested in HMLE shEcad cells
PREPL inhibitor: human PREPL enzyme inhibition; actives 0.68% (n = 320,000); AID 2751; inhibition, % at 5.96 µM; recombinant PREPL, fluorescence polarization activity-based probe; in the data active = inhibition above about 43%;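 also: 0% = enzyme with DMSO and 100% = wells lacking enzyme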
Target sequence (Q4J6C6 whole entry, looked up): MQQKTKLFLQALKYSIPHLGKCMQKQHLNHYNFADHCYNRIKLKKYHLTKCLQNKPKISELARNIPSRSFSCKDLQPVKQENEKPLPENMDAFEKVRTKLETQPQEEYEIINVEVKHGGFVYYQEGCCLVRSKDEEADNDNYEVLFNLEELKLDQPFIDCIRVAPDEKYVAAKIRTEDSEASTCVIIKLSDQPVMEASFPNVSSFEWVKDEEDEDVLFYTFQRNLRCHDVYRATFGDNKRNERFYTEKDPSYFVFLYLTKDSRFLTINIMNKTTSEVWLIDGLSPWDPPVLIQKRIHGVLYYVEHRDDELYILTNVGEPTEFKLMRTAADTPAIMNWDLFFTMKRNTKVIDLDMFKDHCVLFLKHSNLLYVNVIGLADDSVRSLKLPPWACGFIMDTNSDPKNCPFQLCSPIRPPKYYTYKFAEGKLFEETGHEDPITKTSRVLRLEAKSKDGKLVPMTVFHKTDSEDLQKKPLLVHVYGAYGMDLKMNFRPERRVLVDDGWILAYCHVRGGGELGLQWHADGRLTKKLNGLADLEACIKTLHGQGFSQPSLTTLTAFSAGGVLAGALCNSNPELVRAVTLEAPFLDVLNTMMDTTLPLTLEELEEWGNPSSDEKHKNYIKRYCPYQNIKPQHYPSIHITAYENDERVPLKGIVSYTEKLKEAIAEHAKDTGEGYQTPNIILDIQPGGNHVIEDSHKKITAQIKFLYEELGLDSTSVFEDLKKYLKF
* = called active by the depositor; ? = inconclusive; nt = no result shown. In the library only some 6.7% were active in any assay of this set; here they are far more common.

SMILES | Beta apoptosis | CHOP inh | NR3A LBD binder | T cruzi inh | CSC inhib | PREPL inhibitor
CCOC(=O)c1c(NC(=O)CSc2nc3cc(Cl)ccc3c(=O)n2Cc2ccco2)sc(C(=O)N(C)C)c1C | 27.5 | 40.0 | 1.2 | 61.0* | 52.3 | 7.9
COc1ccc(N=CC2=C(Nc3ccc(OC)cc3)c3c(C)nn(-c4ccccn4)c3CC2)cc1 | 109.7* | nt | nt | nt | nt | 72.5*
CC1C(=O)Nc2ccc(S(=O)(=O)N3CCN(c4cccc(C(F)(F)F)c4)CC3)cc2NC1=O (centres undefined) | 4.5 | nt | 9.7 | -12.9 | 2.4 | -1.1
CCc1cc(=S)n2c([nH]c3ccccc32)c1C#N | -3.2 | 19.9 | 7.3 | -7.8 | nt | 18.5
CCCn1c(NC(=O)c2ccc(Cl)c(S(=O)(=O)N3CCCC3)c2)nc2ccccc21 | nt | 48.9 | -11.8 | 66.1* | 38.0 | 0.9
CC(C)OP(=O)(OC(C)C)C1(NS(=O)(=O)c2ccc(Cl)cc2)C=C(Cl)C(=O)C(Cl)=C1 | 2.8 | nt | -4.1 | -9.8 | 12.3 | 15.9
COc1ccc(C(=O)C[n+]2ccc3c(c2)nnn3-c2ccccc2)cc1 | 2.6 | -8.5 | -2.1 | 20.3 | -5.6 | -18.1
C#CCSc1nnc(-c2sc(-c3ccccc3)nc2C)n1C | 5.2 | 24.7 | -5.8 | 10.4 | nt | -5.0
Cc1cc2nc3n(c2cc1C)CCCN3 | 0.8 | nt | -1.3 | 67.5* | -3.5 | 10.1
Cc1ccc(C(=O)OCC(=O)Nc2sc3c(c2C#N)CCC3)cc1 | -1.3 | 20.8 | 4.9 | 4.8 | -2.7 | 2.6
Cc1ccccc1C(=O)NNC(=O)C1CC(=O)N(c2ccc3c(c2)OCCO3)C1 (centres undefined) | -6.9 | nt | 4.6 | nt | nt | 0.4
Cc1cc(-c2ccc([N+](=O)[O-])cc2)cc(C)n1 | nt | nt | 0.2 | nt | nt | nt
COc1ccc(N(C(=O)CCl)C(C(=O)NCCc2ccccc2)c2cccs2)cc1Cl (centres undefined) | 98.5* | 109.7* | -0.1 | 62.6* | 109.0* | -39.9
CN1CCN(C(=O)C2CCCN(S(=O)(=O)c3ccc(F)cc3)C2)CC1 (centres undefined) | -3.6 | nt | -4.5 | 0.3 | 12.6 | -4.2
Cc1ccsc1C(=O)NCCc1ccc(S(N)(=O)=O)cc1 | -11.8 | nt | 1.0 | -13.3 | 7.1 | 4.1
Cc1ccccc1CSCC(=O)c1c(N)n(C)c(=O)n(C)c1=O | 0.2 | -9.8 | 10.6* | 6.3 | 0.5 | 0.3
CCOc1ccc(C(=O)c2cc([N+](=O)[O-])ccc2N2CCOCC2)cc1 | 79.1* | -35.5 | -0.9 | -5.0 | 58.2 | 12.0
Nc1nc(C(F)(F)F)c(Br)c(=O)n1N | 0.9 | 0.6 | -0.6 | -7.0 | 3.3 | 1.0
O=c1[nH]c(CN(CCO)CCO)nc2c1C1(CCCCC1)Cc1ccccc1-2 | -13.7 | 18.8 | -1.3 | -10.1 | 1.8 | -8.4
S=C(NCCSCc1ccc(Cl)c(Cl)c1)Nc1ccccc1 | -2.5 | nt | 22.2* | 2.3 | -14.3 | 2.4
CCCCn1c(N)c(N(CC(C)C)C(=O)c2cc(S(=O)(=O)N3CCCCC3)ccc2C)c(=O)[nH]c1=O | 4.2 | nt | 0.4 | -5.8 | 1.4 | 2.1
CCc1nc(-c2ccc(-c3ccc(OC)cc3)nc2OC)no1 | 0.0 | 77.2* | 3.3 | -6.9 | 9.1 | -12.6
CCOc1cc(N2CCOCC2)c(OCC)cc1NC(=O)c1ccc2ccccc2n1 | 15.4 | -6.0 | -3.9 | 58.2* | 16.4 | 18.6
CCCCC(=O)Oc1c(S(=O)(=O)c2ccccc2)c(C)nn1C(C)(C)C | -11.4 | nt | -0.3 | -19.4 | 11.7 | 15.4
COc1ccc(CN(C(=O)Cc2c[nH]c3ccccc23)C(C(=O)NC2CCCCC2)c2ccc(C)o2)cc1 (centres undefined) | 8.7 | 49.9 | 5.7 | 36.0 | 25.6 | -6.0
SMILES | Beta apoptosis | CHOP inh | NR3A LBD binder | T cruzi inh | CSC inhib | PREPL inhibitor
COC(=O)c1cc(C(=O)N2CCc3ccccc32)cc([N+](=O)[O-])c1 | -2.6 | nt | -1.6 | 4.6 | 10.1 | 14.9
COc1ccc(NS(=O)(=O)c2ccc(O)c(NC(=O)c3ccc(S(=O)(=O)N4CCCCCC4)cc3)c2)cc1 | -5.9 | 27.1 | 16.1* | -25.4 | nt | 4.7
Cn1cc(C(=O)N/N=C/c2cccc([N+](=O)[O-])c2)c2ccccc21 | 7.5 | -3.5 | 9.4 | 19.1 | 4.4 | 4.6
COc1cccc(/C=N/NC(=O)C(=O)N/N=C/c2cccc(OC)c2O)c1O | nt | 37.9 | 1.1 | nt | nt | nt
N#Cc1c2ccc(OCC(=O)NCc3ccco3)cc2n2ccccc12 | 0.3 | nt | 1.4 | -0.9 | 11.9 | 4.1
CC(C)c1ccc(C(O)P(=O)(OC2CCCCC2)OC2CCCCC2)cc1 (centres undefined) | 4.2 | 67.8 | -0.6 | 34.0 | 30.3 | 5.8
CN1CCN(c2nc(-c3cccnc3)nc3scc(-c4ccccc4)c23)CC1 | -10.5 | -5.3 | -2.2 | 9.6 | 23.6 | -12.8
CN(CC(=O)Nc1ccccc1C(F)(F)F)C(=O)c1cc([N+](=O)[O-])ccc1N1CCOCC1 | 2.3 | nt | 3.8 | -3.6 | -15.6 | -1.2
COc1cc2nc(CN(CCC(C)C)Cc3nc4cc(OC)c(OC)cc4c(=O)[nH]3)[nH]c(=O)c2cc1OC | 7.3 | -13.4 | 10.9* | 8.0 | 0.0 | 0.3
COc1cccc(C2c3c(-c4cc(Cl)c(C)cc4O)n[nH]c3C(=O)N2Cc2cccnc2)c1 (centres undefined) | 18.9 | 75.3* | -5.4 | 0.3 | 6.9 | 37.4
NS(=O)(=O)c1ccc(Nc2nc(-c3ccc(O)cc3O)cs2)cc1 | 4.0 | 17.8 | 15.4* | -10.2 | 8.3 | 17.0
Cc1cc(O)c(CN(C)C)c2c1C(=O)/C(=C/c1ccco1)O2 | 0.5 | nt | 3.8 | -3.4 | -3.1 | -2.0
CCOc1ccccc1NC(=O)CCC(=O)Nc1nnc(C2CCCCC2)s1 | -7.0 | nt | 14.8* | 10.3 | -1.7 | 3.8
CNC(=O)c1c(NC(=O)c2ccco2)sc2c1CCCC2 | 2.7 | nt | -0.5 | 15.9 | -4.6 | 4.4
CCOC(=O)N1CCN(S(=O)(=O)c2ccc(C(=O)N(CCCN(C)C)c3nc4cc(OC)ccc4s3)cc2)CC1 | nt | nt | 1.1 | 68.4* | -2.5 | 9.4
COc1ccc(CCNC(=O)c2cc3c(=O)n4ccccc4nc3n(C3CCCCC3)c2=N)cc1 | 20.0 | nt | -0.1 | 60.0* | -12.0 | 41.7
O=C(Nc1cccc(F)c1)c1cc(S(=O)(=O)NCCC2=CCCCC2)ccc1F | 1.1 | 61.1 | 22.4* | 0.2 | 20.7 | -7.2
O=C(N/N=C/c1cccc(NC(=O)c2ccc(Cl)cc2)c1)c1ccc(O)cc1 | 12.1 | -22.4 | 29.1* | -14.1 | 37.6 | -12.2
CN(C)CCOc1ccc(-c2c(-c3ccsc3)sc3ccccc23)cc1 | 1.2 | nt | -3.4 | nt | 103.8* | -13.1
CCOc1ccc(CCNC(=O)C2CC(=O)N(c3ccc4c(c3)OCCO4)C2)cc1OCC (centres undefined) | 1.1 | nt | -0.3 | 0.3 | -5.8 | 9.1
Cc1ccc(C(=O)N2N=C(c3ccc(Br)cc3)CC2c2ccccc2O)cc1 (centres undefined) | 78.1* | nt | 5.0 | 55.1* | 112.1* | -9.9
CC1CCc2nc(NC(=O)c3ccco3)sc2C1 (centres undefined) | 14.3 | 70.6* | -0.9 | -5.5 | 1.1 | 4.3
O=C(NCc1ccccc1)C1=C[C@@H](c2coc3ccccc3c2=O)C[C@@H](OCCCCO)O1 | 6.2 | 1.6 | -1.8 | -14.0 | 8.8 | -7.5
CC1C(=O)CC(c2ccccc2)N(C)C1c1ccccc1 (centres undefined) | nt | 78.8* | 1.9 | 0.5 | -4.8 | -1.9

Screening data from PubChem.
